Twelve compounds from PubChem BioAssay can be followed below.

Test [1] can be described thus: inhibitors of TNFa-induced NFkB p65 translocation, primary screen, imaging, HUVEC, MLSMR starter and 10KST1 sets (AID 438;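 active = inhibition above 20% together with a positive visual image hit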;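 also: compound added about 3h40 before a 20 min TNFalpha stimulation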;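 as to inhibition: signal is the nuclear over cytoplasmic p65 intensity ratio per well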). Conditions: HUVEC TNFa-induced p65 nuclear translocation; cell count: measured here: nuclei count (cytotoxicity indicator), at 2.08 µM; inhibition: at 2 µM, stronger effect = higher value, 0% TNFa-plus-vehicle, 100% no-TNFa wells.
A short description of test [2]: endothelial E-selectin expression blockers – imaging, HUVEC, immunofluorescence, MLSMR starter and 10KST1 sets, primary screen (AID 487;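 active = visually confirmed hit in the image check and inhibition above 20%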;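 as to inhibition: signal is fraction of cell area covered by stained E-selectin grains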;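 as to nuclei count: 100% = median nuclei count of all wells on the same plate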). Conditions: HUVEC TNFalpha-induced E-selectin immunofluorescence imaging, at 2 µM; inhibition: stronger effect = higher value; nuclei count: measured here: cell number, toxicity.
Test [3] can be described thus: Primary imaging screen for DUSP6 inhibitors that restore phospho-Erk in transfected HeLa cells, chemical complementation (AID 609;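 active = compounds giving at least 50% inhibition in the cell-based MKP-3 phosphatase rescue imaging test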;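 as to inhibition: phospho-Erk level distribution per well compared with pooled transfected vehicle control wells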). To be noted: HeLa MKP-3 transfected, phospho-Erk imaging KS statistic, at 10 µM, cells stimulated with TPA for 15 min.
The target of test [4] is Dual specificity protein phosphatase 6 (Homo sapiens) (UniProt Q16828). The test is described as above. To be noted: HeLa MKP-3 transfected, phospho-Erk imaging KS statistic; at 10 µM; stronger effect = higher value; cells stimulated with TPA for 15 min.
The target in test [5] is Voltage-gated potassium channel subunit beta-2 (Rattus norvegicus) (UniProt P62483). The test is described as follows: inhibitors of rat Kvbeta2 reductase activity – biochemical, NADPH fluorescence, primary screen (AID 622;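 active = fluorescence slope higher than the sample average by over 3 SD, cut at about -0.22 in these data, passing the limit was not always enough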;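 also: slope of raw intensity against log time taken from 70 to 1610 s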). To be noted: recombinant KvBeta, 4-cyanobenzaldehyde reduction, at 10 µM, stronger effect = higher value.
Test [6] shares this target. Description: enhancers of rat Kvbeta2 NADPH turnover – biochemical, NADPH fluorescence, primary screen (AID 623;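 active = NADPH fluorescence slope more negative than the mean of all samples by about 3 SD, 99.7% confidence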;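 also: fluorescence intensity change per second fitted from 20 to 320 s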). Conditions: Recombinant KvBeta, NADPH fluorescence decrease slope, 10 min; at 10 µM; stronger effect = lower value.
Test [7] deals with Alpha-2C adrenergic receptor (Homo sapiens) (UniProt P18825). The test is described as follows: compounds altering alpha2C-coupled GIRK flux – cell-based, HEK293 alpha2C/GIRK1/2, thallium flux, primary screen (AID 624;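 active = fluorescence slope after compound addition differing from the mean of all screened samples at 99.7% confidence, in either direction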;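 also: slope of fluorescence ratio to pre-addition baseline per second over 15 to 24 s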). To be noted: thallium flux BTC fluorescence, at 10 µM, actives lie on both sides.
Test [8] can be described thus: inhibitors of larval lipid processing in zebrafish, primary screen, whole organism, PED6 fluorescence, gall bladder and intestine (AID 686;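 active = a full or partial loss of lipid-probe fluorescence in the fish gall bladder, intestine or both, judged by eye; inactive = no fluorescence loss, or compound toxic to the fish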;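 also: larvae 5 to 7 days old with five fish per well; signal comes from phospholipase A2 cleavage of quenched PED6 carried via bile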). To be noted: Zebrafish larvae PED6 lipid processing, fluorescence scoring; screened at 20 µM (by protocol). In short, it runs like this: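 system = live zebrafish larvae aged 5-7 days, whole organism | probe or stimulus = ingested quenched lipid PED6 at 100 nM | doses = 20 µM single dose | timing = overnight exposure | detection = fluorescence microscopy with visual scoring of gall bladder and intestine | read-out = visual per-well fluorescence inhibition score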

A short description of test [9]: loss of swimming-algae plug formation – whole organism, Chlamydomonas reinhardtii, WT vs cilia-less mutant, absorbance, 96-well, primary screen (AID 463189).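 Also: 0% = wild type cc124 cells in DMSO and 100% = ciliumless bld1 mutant cells.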 Conditions: Chlamydomonas reinhardtii gravitaxis, OD600 absorbance, 2 days; at 10 µM; stronger effect = higher value.
[10] abbreviates: measured here: cell density z-score.
The mark [11] stands for this setting: measured here: nuclear c-Myc green intensity z-score.
Where [12] appears, read: measured here: nuclear pErk red intensity z-score, stronger effect = higher value.

SMILES strings stand for the structures. Calls of active or inactive are those of the source.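 The calls were made as follows, unless noted: active = inhibition at or above 50% relative to wild type and mutant plate controls; inactive = inhibition below 50%.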

Sequence of Voltage-gated potassium channel subunit beta-2 (Rattus norvegicus) (P62483 whole entry, looked up): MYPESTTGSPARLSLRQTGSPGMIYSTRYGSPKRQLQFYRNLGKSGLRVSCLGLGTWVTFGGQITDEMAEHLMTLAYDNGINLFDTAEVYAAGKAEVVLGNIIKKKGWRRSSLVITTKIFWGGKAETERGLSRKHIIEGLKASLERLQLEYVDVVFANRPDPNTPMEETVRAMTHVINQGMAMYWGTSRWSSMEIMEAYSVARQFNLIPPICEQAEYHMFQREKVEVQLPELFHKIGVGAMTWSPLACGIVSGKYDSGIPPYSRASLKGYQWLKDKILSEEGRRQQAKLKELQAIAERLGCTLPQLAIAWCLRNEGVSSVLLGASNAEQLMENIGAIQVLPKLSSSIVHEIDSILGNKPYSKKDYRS
Sequence of Dual specificity protein phosphatase 6 (Homo sapiens) (Q16828 whole entry, looked up): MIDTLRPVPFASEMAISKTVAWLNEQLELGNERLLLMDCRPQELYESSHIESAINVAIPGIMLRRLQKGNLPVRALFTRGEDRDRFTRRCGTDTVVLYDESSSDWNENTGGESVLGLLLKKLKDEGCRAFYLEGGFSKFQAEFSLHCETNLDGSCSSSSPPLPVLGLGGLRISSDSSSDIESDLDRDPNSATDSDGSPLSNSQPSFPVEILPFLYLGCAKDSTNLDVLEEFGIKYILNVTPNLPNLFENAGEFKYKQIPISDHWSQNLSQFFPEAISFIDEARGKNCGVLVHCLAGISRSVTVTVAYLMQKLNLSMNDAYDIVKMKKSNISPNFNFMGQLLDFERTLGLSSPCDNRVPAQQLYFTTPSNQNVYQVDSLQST
Sequence of Alpha-2C adrenergic receptor (Homo sapiens) (P18825 whole entry, looked up): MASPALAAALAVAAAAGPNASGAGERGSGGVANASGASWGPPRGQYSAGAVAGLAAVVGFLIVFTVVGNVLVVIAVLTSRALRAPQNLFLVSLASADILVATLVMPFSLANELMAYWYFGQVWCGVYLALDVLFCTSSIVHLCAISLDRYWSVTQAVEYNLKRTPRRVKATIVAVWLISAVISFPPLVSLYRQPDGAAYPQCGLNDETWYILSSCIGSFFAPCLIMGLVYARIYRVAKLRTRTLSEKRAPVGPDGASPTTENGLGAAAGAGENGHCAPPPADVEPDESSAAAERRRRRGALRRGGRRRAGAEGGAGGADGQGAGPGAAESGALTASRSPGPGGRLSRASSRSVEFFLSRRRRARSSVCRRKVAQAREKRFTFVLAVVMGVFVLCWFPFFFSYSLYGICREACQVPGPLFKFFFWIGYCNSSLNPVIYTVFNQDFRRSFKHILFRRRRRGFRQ

As to `COC(=O)c1sc(NC(=O)C(C)C)c(C(=O)OC)c1C`, the cell count in test [1] is 354. Further, the inhibition is -0.5% (inactive) in [1], 29.8% (inactive) in test [2], 3.42% (inactive) in test [4] and -7.45% (inactive) in test [9]. The compound further showed a nuclei count in [2] of 93.5%. For the same compound, the z-score was -0.757 in test [3] (setting [10]), -0.742 in test [3] (setting [11]) and 1.06 in [3] (setting [12]). In addition, the fluorescence slope in [5] is -0.426 (inactive). The NADPH fluorescence slope in test [6] was -1.5e-05 (inactive). Besides, the slope in test [7] is 0.00623 (inactive). The compound was called inactive in test [8].
As to `CC(=NC1CCCC1)c1c(C)[nH]n(-c2nc3ccccc3s2)c1=O`, in test [1], the cell count came out at 573. Also, the inhibition in [1] is 3.4% (inactive); in test [2] it was 54.6% (inactive); in test [4], -1.12% (inactive); in test [9], 6.63% (inactive). Moreover, in [2], the nuclei count amounted to 142%. Further, the results for the z-score in test [3] (setting [10]), in [3] (setting [11]) and in test [3] (setting [12]) were 0.859, 0.776 and -1.4, respectively. Besides, the fluorescence slope in [5] is -0.469 (inactive). In addition, in test [6], the NADPH fluorescence slope was -0.000261 (inactive). Further, the slope in [7] was 0.00463 (inactive). For the same compound, in [8], the compound was classed as inactive.
As for `COc1ccc(C2C(C#N)=C(N)SC(N)=C2C#N)cc1OC`, in test [1], the cell count was 280. Also, the inhibition in test [1] was -16.8% (inactive); in test [2] it was -21.6% (inactive); in test [4] it was -10.5% (inactive); in test [9], -3.02% (inactive). The same compound had a nuclei count in test [2] of 85.8%. The z-score is 0.114 in [3] (setting [10]), 1.01 in test [3] (setting [11]) and -1.06 in test [3] (setting [12]). The fluorescence slope in test [5] is -0.401 (inactive). In [6], the NADPH fluorescence slope was -5.5e-05 (inactive). Besides, the slope in test [7] is 0.00592 (inactive). Moreover, the compound was classed as inactive in [8].
`CCOC(=O)c1ccc(N=CC2=C(O)CC(c3ccco3)CC2=O)cc1` (stereo unspecified): the cell count in [1] worked out at 411. For the same compound, the inhibition was -17.7% (inactive) in test [1], -249% (inactive) in [2], 16% (inactive) in test [4] and 1.78% (inactive) in [9]. In addition, the nuclei count in test [2] is 188%. Also, the z-score is 1.91 in test [3] (setting [10]), -1.05 in [3] (setting [11]) and 0.242 in test [3] (setting [12]). In addition, the fluorescence slope in [5] is -0.351 (inactive). Also, the NADPH fluorescence slope in test [6] is -1.6e-05 (inactive). Also, the slope in test [7] is 0.00521 (inactive). Moreover, the compound was classed as inactive in test [8].
In the case of `COc1ccc(-c2oc3ncn4nc(Cc5ccccc5)nc4c3c2-c2ccc(OC)cc2)cc1`, the cell count in [1] was found to be 561. Besides, the inhibition in test [1] was -7.8% (inactive); in test [2], -106% (inactive); in test [4], -6.06% (inactive); in test [9], -5.31% (inactive). The nuclei count in [2] turned out to be 175%. Further, the z-score worked out at 0.18 in test [3] (setting [10]), 0.751 in test [3] (setting [11]) and 0.443 in test [3] (setting [12]). The fluorescence slope in test [5] was -0.319 (inactive). For the same compound, the NADPH fluorescence slope in test [6] is -1.7e-05 (inactive). Also, the slope in [7] was 0.0116 (inactive). In addition, the compound was classed as inactive in test [8].
For `O=C(c1ccco1)N1CCN(c2ncnc3c2[nH]c2ccccc23)CC1`, the cell count in [1] was 462. The inhibition in test [1] was 0.3% (inactive); in test [2], -18.4% (inactive); in [4] it was 0.671% (inactive); in test [9] it was -4.22% (inactive). This compound also yielded a nuclei count in test [2] of 138%. For the same compound, the z-score in test [3] (setting [10]) came out at 1.15; in test [3] (setting [11]) it was 0.243; in [3] (setting [12]), 0.509. The fluorescence slope in [5] is -0.359 (inactive). Also, the NADPH fluorescence slope in [6] was -1.6e-05 (inactive). The slope in test [7] was 0.00516 (inactive). Also, the outcome in test [8] was inactive.
Consider `COc1cc(-c2nn3c(-c4ccccn4)nnc3s2)cc(OC)c1OC`, for which the cell count in test [1] came out at 600. The inhibition is -13.9% (inactive) in [1], -249% (inactive) in test [2], -2.47% (inactive) in test [4] and 13.6% (inactive) in test [9]. This compound returned a nuclei count in [2] of 171%. In addition, the figures for the z-score in test [3] (setting [10]), in test [3] (setting [11]) and in test [3] (setting [12]) were 1.12, -1.51 and 0.045, respectively. Also, the fluorescence slope in test [5] is -0.449 (inactive). Further, in test [6], the NADPH fluorescence slope is -0.000128 (inactive). Also, in [7], the slope was 0.00656 (inactive). Further, the result in test [8] was inactive.
Turning to `O=c1[nH]c(CN2CCCCC2)nc2c1C1(CCCC1)Cc1ccccc1-2`, the cell count in test [1] was determined as 414. Besides, the inhibition in [1] was -0.5% (inactive); in test [2], -29.1% (inactive); in [4] it was -1.12% (inactive); in [9], -2.89% (inactive). The same compound returned a nuclei count in test [2] of 101%. Besides, the figures for the z-score in [3] (setting [10]), in test [3] (setting [11]) and in test [3] (setting [12]) were 0.73, -0.701 and -0.0539, respectively. Also, the fluorescence slope in [5] is -0.233 (inactive). Besides, in [6], the NADPH fluorescence slope is -8.8e-06 (inactive). The slope in test [7] was 0.00603 (inactive). Besides, the compound was classed as inactive in test [8].
On to `CC1(C)CC(=O)C(C=NCCN2CCN(C(=O)C34CC5CC(CC(C5)C3)C4)CC2)=C(O)C1`, for which the cell count in [1] came out at 573. Further, the inhibition was -4.4% (inactive) in [1], -174% (inactive) in test [2], 3.97% (inactive) in test [4] and 4.48% (inactive) in test [9]. The same compound registered a nuclei count in [2] of 144%. The z-score in [3] (setting [10]) is -0.458; in test [3] (setting [11]) it was 0.612; in test [3] (setting [12]), -0.352. Besides, the fluorescence slope in test [5] is -0.493 (inactive). The NADPH fluorescence slope in [6] was -5.1e-05 (inactive). Further, the slope in test [7] is 0.00469 (inactive). For the same compound, in test [8], the compound was called inactive.
With `COc1ccc(N(CN2C(=O)C3C4C=CC(C4)C3C2=O)C(=O)c2ccco2)cc1` (stereo unspecified), the cell count in [1] is 541. Moreover, the inhibition in test [1] is 2.9% (inactive); in test [2] it was -74.9% (inactive); in test [4] it was 1.6e-07% (inactive); in test [9], -8.45% (inactive). In test [2], this compound returned a nuclei count of 117%. Further, the z-score is -1.56 in [3] (setting [10]), 1.43 in [3] (setting [11]) and 1.11 in [3] (setting [12]). Moreover, the fluorescence slope in test [5] was -0.58 (inactive). Moreover, the NADPH fluorescence slope in test [6] was -3.5e-05 (inactive). The slope in [7] was 0.00619 (inactive). Besides, the compound was called inactive in [8].
For `COc1ccc(C(=O)c2sc(NC(C)C)nc2N)cc1OC`, in test [1], the cell count turned out to be 327. Further, the inhibition in [1] is -12.2% (inactive); in [2], -16.7% (inactive); in test [4] it was -11.9% (inactive); in test [9], -3.2% (inactive). Besides, in test [2], the nuclei count is 105%. In addition, the z-score in [3] (setting [10]) was -0.265; in test [3] (setting [11]), 0.429; in test [3] (setting [12]) it was -0.628. Besides, the fluorescence slope in test [5] was -0.458 (inactive). Further, the NADPH fluorescence slope in test [6] is -6.7e-06 (inactive). In addition, the slope in test [7] is 0.0049 (inactive). Also, the compound was classed as inactive in [8].
In the case of `COc1cc(-n2c3nc4ccccc4nc3c3c(=O)n(Cc4ccco4)cnc32)cc(OC)c1OC`, in test [1], the cell count was 308. The inhibition in [1] was -15.2% (inactive); in test [2], -111% (inactive); in test [4] it was -3.5% (inactive); in [9], 3.2% (inactive). In test [2], this compound registered a nuclei count of 168%. The z-score in [3] (setting [10]) was -1.73; in [3] (setting [11]), 0.447; in test [3] (setting [12]) it was 0.876. The fluorescence slope in [5] is -0.417 (inactive). In addition, the NADPH fluorescence slope in [6] is -0.000139 (inactive). In addition, the slope in test [7] was 0.00442 (inactive). Further, in [8], the compound was classed as inactive.

Broadly, the inhibition is the change of the read-out against control, counted positive when it falls.
